# Laboratory results as given in ChEMBL document CHEMBL5653617, “Inhibition of BRD4 attenuates tumor cell self-renewal and suppresses stem cell signaling in MYC driven medulloblastoma” (Oncotarget, 2014).
# Active and inactive are the calls of the source.
# Experiments:
# Daoy [1] = experiment: Antiproliferative activity in human Daoy cells assessed as inhibition of cell growth measured upto 120 hrs by xCELLigence system; assay type: functional, cell-based; details: dose 0.1-1 µM
# Method in brief: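 Real-time impedance growth monitoring (xCELLigence, E-Plate 96). 1000 cells/well plated, DMSO or drug at varying concentrations added 24 h later, growth recorded continuously over time.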
# D458 Med [2] = experiment: Inhibition of colony formation in human D458 Med cells at 100 to 300 nM incubated for 8 to 11 days by NBT staining based methyl cellulose colony growth assay; assay type: functional, cell-based; details: dose 100-300 nM, time 8-11 day
# Method in brief: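 500 cells/well suspended in DMEM with methyl cellulose (1.3% final) containing 150 or 300 nM drug or DMSO, plated in triplicate. Colonies formed over 8–11 days, then stained with NBT (1 mg/ml) for 24 h at 37 °C. Colonies of ≥50 cells counted.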
# D283 Med [3] = experiment: Induction of cell cycle arrest in human D283 Med cells assessed as accumulation of cells at G1 phase at 300 nM incubated for 48 hrs by flow cytometry analysis (reference value: 23.47 +/- 0.29%); assay type: functional
# D425 Med = experiment: Induction of cell cycle arrest in human D425 Med cells assessed as accumulation of cells at G1 phase at 300 nM incubated for 48 hrs by flow cytometry analysis (reference value: 33.715 +/- 0.495%); assay type: functional
# D458 Med [4] = experiment: Induction of cell cycle arrest in human D458 Med cells assessed as accumulation of cells at G1 phase at 300 nM incubated for 48 hrs by flow cytometry analysis (reference value: 35.85 +/- 1.37%); assay type: functional
# D283 Med [5] = experiment: Induction of cell cycle arrest in human D283 Med cells assessed as S phase cells at 300 nM incubated for 48 hrs by flow cytometry analysis (reference value: 19.88 +/- 1.26 %); assay type: functional
# D458 Med [6] = experiment: Induction of cell cycle arrest in human D458 Med cells assessed as S phase cells at 300 nM incubated for 48 hrs by flow cytometry analysis (reference value: 43.54 +/- 3.48%); assay type: functional
# Daoy [7] = experiment: Suppression of human Daoy cells self-renewal cultured in serum free condition assessed as reduction in formation of new neurosphere at 300 nM; assay type: functional, cell-based
# Method in brief: (§1)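 Cells grown as neurospheres in serum-free medium for 48 h, dissociated, and seeded in a limiting dilution from 1000 to 1 cell/well, with 300 nM drug or DMSO. After 7 days in serum-free culture, neurospheres per well counted and plotted against cells seeded.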
# D283 Med [8] = experiment: Suppression of human D283 Med cells self-renewal cultured in serum free condition assessed as reduction in formation of new neurosphere at 300 nM; assay type: functional, cell-based; method in brief: as §1
# Daoy [9] = experiment: Induction of senescence in human Daoy cells assessed as increase in p27 mRNA expression at 300 nM by RT-qPCR analysis; assay type: functional, cell-based
# Method in brief: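 Cells treated with 300 nM drug or DMSO. p16, p21 and p27 mRNA measured by TaqMan qPCR with ΔΔCt quantitation, in triplicate.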
# Daoy [10] = experiment: Induction of senescence in human Daoy cells assessed as decrease in phosphorylated RB protein expression at 300 nM by immunoblot analysis; assay type: functional, cell-based
# Method in brief: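 Protein lysates prepared in RIPA buffer with protease inhibitors. Standard western blot with HRP-conjugated secondary antibodies and chemiluminescent detection.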
# [11] = Toxicity in athymic nude mouse xenografted with human Daoy cells assessed as change in body weight at 50 mg/kg, ip administered 5 days a week for 4 weeks and measured after 20 days; assay type: organism-based; details: in vivo, 1152 h, time 48 day
# Method in brief: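 Daoy cells (1.0×10^7 in PBS) injected into the flank of athymic nude mice. Dosing began once tumors were palpable, at a mean of 52 days post inoculation. 50 mg/kg i.p. or DMSO vehicle given 5 days/week for 4 weeks, n=10, with tumors followed a further 20 days. Volume by caliper as π/6 × L × W × H. Body weight recorded 3 times weekly.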
# Daoy [12] = experiment: Antitumor activity against human Daoy cells xenografted in athymic nude mice assessed as induction of senescence at 50 mg/kg, ip measured after 5 days by beta-galactosidase staining based analysis; assay type: functional, organism-based; details: time 5.0 day
# Method in brief: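 Daoy cells (1.0×10^7 in PBS) injected into the flank of athymic nude mice. Once tumors were palpable, drug given 50 mg/kg i.p. with DMSO as vehicle control. Animals were sacrificed after a 5-day treatment. Tumors were assessed by Ki67 IHC and by senescence-associated β-galactosidase staining.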
# Daoy [13] = experiment: In vivo inhibition of BRD4 in athymic nude mouse xenografted with human Daoy cells assessed as reduction in SOX2 mRNA expression in tumor at 50 mg/kg, ip measured after 5 days by RT-qPCR analysis; assay type: functional, organism-based; details: time 5.0 day
# Method in brief: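 Xenograft tumors from mice dosed 50 mg/kg i.p. or DMSO vehicle, n = 3 each. SOX2 mRNA measured by TaqMan qPCR with ΔΔCt quantitation, in triplicate.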
# Daoy [14] = experiment: Downregulation of IFRD1 gene expression in human Daoy cells at 300 nM by GSEA method; assay type: functional, cell-based
# Method in brief: (§2)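 Daoy cells treated with DMSO or 300 nM drug. RNA extracted and hybridized to Affymetrix HG-ST2.0 arrays. Analysis in R/Bioconductor with gene set enrichment analysis. Regulated transcripts defined as p < 0.05, FDR < 0.05, fold change < 0.67 (down) or > 1.5 (up).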
# Daoy [15] = experiment: Downregulation of CDC25B gene expression in human Daoy cells at 300 nM by GSEA method; assay type: functional, cell-based; method in brief: as §2
# Daoy [16] = experiment: Downregulation of BARD1 gene expression in human Daoy cells at 300 nM by GSEA method; assay type: functional, cell-based; method in brief: as §2
# Daoy [17] = experiment: Downregulation of MYBL2 gene expression in human Daoy cells at 300 nM by GSEA method; assay type: functional, cell-based; method in brief: as §2
# [18] = target: Bromodomain-containing protein 4 (Homo sapiens) (UniProt O60885); details: Daoy, dose 300.0 nM
# [19] = target: Bromodomain-containing protein 4 (Homo sapiens) (UniProt O60885); details: D425 Med, dose 300.0 nM
# [20] = target: Bromodomain-containing protein 4 (Homo sapiens) (UniProt O60885); details: UW228, dose 300.0 nM
# [21] = target: Bromodomain-containing protein 4 (Homo sapiens) (UniProt O60885); details: D283 Med, dose 300.0 nM
# [22] = target: Bromodomain-containing protein 4 (Homo sapiens) (UniProt O60885); details: Daoy, dose 300.0 nM; remark: listed apart in the source
# [23] = target: Bromodomain-containing protein 4 (Homo sapiens) (UniProt O60885); details: D283 Med, dose 300.0 nM; remark: listed apart in the source
# [24] = target: Bromodomain-containing protein 4 (Homo sapiens) (UniProt O60885); details: D425 Med, dose 300.0 nM; remark: listed apart in the source
# [25] = target: Bromodomain-containing protein 4 (Homo sapiens) (UniProt O60885); details: D425 Med, dose 300.0 nM; remark: listed apart in the source
# [26] = target: Bromodomain-containing protein 4 (Homo sapiens) (UniProt O60885); details: D458 Med, dose 300.0 nM
# [27] = target: Bromodomain-containing protein 4 (Homo sapiens) (UniProt O60885); details: D458 Med, dose 300.0 nM; remark: listed apart in the source
smiles,measurement,setting,value
Cc1sc2c(c1C)C(c1ccc(Cl)cc1)=N[C@@H](CC(=O)OC(C)(C)C)c1nnc(C)n1-2,Activity,Daoy [1],Dose-Dependent Effect
same,inhibition,D458 Med [2],Active
same,Activity,D283 Med [3],30.373%
same,Activity,D425 Med,39.393%
same,Activity,D458 Med [4],46.86%
same,Activity,D283 Med [5],14.093%
same,Activity,D458 Med [6],26.58%
same,Activity,Daoy [7],Active
same,Activity,D283 Med [8],Active
same,Activity,Daoy [9],Active
same,Activity,Daoy [10],Active
same,Activity,[11],Non-Toxic
same,Activity,Daoy [12],Active
same,inhibition,Daoy [13],Active
same,Activity,Daoy [14],Active
same,Activity,Daoy [15],Active
same,Activity,Daoy [16],Active
same,Activity,Daoy [17],Active
same,inhibition,[18],Active
same,inhibition,[19],Active
same,inhibition,[20],Active
same,inhibition,[21],Active
same,inhibition,[22],Active
same,inhibition,[23],Active
same,inhibition,[24],Active
same,inhibition,[25],Active
same,inhibition,[26],Active
same,inhibition,[27],Active
